Calls of active or inactive are those of the source. The calls are words filed in the database; no cut-off is given here.
Experiments:
[1] = organism: Bos taurus; test: Inhibition of bovine heart mitochondrial ATP synthase activity assessed as decrease in ATP-dependent NADH oxidation at 1 uM measured every 30 secs for 30 mins by colorimetric assay relative to control
[2] = system: NCI-H460; test: Cytotoxicity against human NCI-H460 cells assessed as reduction in cell viability measured after 48 hrs by MTT assay; assay type: functional, cell-based; conditions: NCI-H460, 48 h
Procedure, shortened: (§1)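 Cells grown at 37 °C, 5% CO2 and seeded 16−18 h before treatment. Exposed to increasing concentrations or vehicle (0.1% DMSO) for 48 h. Viability read by MTT, with vehicle-treated cells set as 100%. Mean ± SE, n = 3 wells, at least three independent comparisons. EC50 obtained by nonlinear regression fit to a logistic equation.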

[3] = system: HeLa; test: Cytotoxicity against human HeLa cells assessed as reduction in cell viability measured after 48 hrs by MTT assay
[4] = organism: Homo sapiens; test: Inhibition of mitochondrial ATP synthase activity in human NCI-H292 cells assessed as decrease in basal oxygen consumption rate at 1 uM at 32 mins followed by addition of FCCP at 87 mins and rotenon /Antimycin A at 135 mins by real-time metabolic flux analysis; assay type: cell-based
[5] = (§2) Inhibition of bovine heart mitochondrial ATP synthase activity assessed as decrease in ATP-dependent NADH oxidation measured every 30 secs for 30 mins by colorimetric assay relative to control; set-up: species or system Bos taurus
[6] = system: HeLa; test: Cytotoxicity against human HeLa cells assessed as reduction in cell viability up to 1000 nM measured after 48 hrs by MTT assay; assay type: functional, cell-based; procedure, shortened: as §1
[7] = system: HeLa; test: Cytotoxicity against human HeLa cells at 2000 cells per well assessed as decrease in cell viability at 0.25 to 1 uM after 48 hrs by MTT assay relative to control; assay type: functional
[8] = system: HeLa; test: Cytotoxicity against human HeLa cells at 6000 cells per well assessed as decrease in cell viability up to 1 uM after 48 hrs by MTT assay; assay type: functional, cell-based
[9] = system: HeLa; test: Cytotoxicity against human HeLa cells at 10000 cells per well assessed as decrease in cell viability up to 1 uM after 48 hrs by MTT assay; assay type: functional, cell-based
[10] = system: HeLa; test: Cytotoxicity against human HeLa cells assessed as reduction in cell viability at […] after 72 hrs by MTT assay; assay type: functional, cell-based
[11] = organism: Bos taurus; test: Inhibition of bovine heart mitochondrial ATP synthase activity assessed as decrease in ATP-dependent NADH oxidation at 12.5 uM measured every 30 secs for 30 mins by colorimetric assay relative to control
[12] = organism: Homo sapiens; test: Inhibition of mitochondrial ATP synthase activity in human NCI-H292 cells assessed as decrease in oxygen consumption rate at 1 uM at 32 mins followed by addition of 1 uM FCCP at 87 mins and 0.5 uM rotenon /Antimycin A at 135 mins measured by real-time metabolic flux analysis; assay type: cell-based
[13] = organism: Homo sapiens; test: Inhibition of mitochondrial ATP synthase activity in human NCI-H292 cells assessed as decrease in oxygen consumption rate at 1 uM at 87 mins followed by addition of rotenon /Antimycin A at 135 mins measured by real-time metabolic flux analysis; assay type: cell-based
[14] = organism: Homo sapiens; test: Inhibition of mitochondrial ATP synthase activity in human NCI-H292 cells assessed as decrease in oxygen consumption rate at 1 uM at 135 mins after FCCP treatment at 87 mins by real-time metabolic flux analysis; assay type: cell-based
[15] = system: NCI-H460; test: Cytotoxicity against human NCI-H460 cells assessed as reduction in cell viability measured after 72 hrs by MTT assay; conditions: NCI-H460, 72 h
[16] = system: HeLa; test: Induction of apoptosis in human HeLa cells assessed as caspase-3/7 activation at 1 to 300 nM incubated for 24 hrs measured by luminescence-based Caspase-Glo assay
[17] = system: HEK-293T; test: Cytotoxicity against HEK293T cells assessed as decrease in cell viability measured after 48 hrs by MTT assay; assay type: cell-based; conditions: human; procedure, shortened: as §1
[18] = system: HeLa; test: Cytotoxicity against human HeLa cells at 6000 cells per well assessed as cell viability at 100 to 1000 nM after 48 hrs by MTT assay relative to control; assay type: functional
[19] = Safety index, ratio of compound EC50 to Oligomycin A EC50 for cytotoxicity against HEK293T cells; assay type: cell-based, HEK-293T; conditions: human, read-out: Ratio EC50
Procedure, shortened: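 HEK 293T cells were grown in DMEM with 10% FBS, 2 mM L-glutamine and 1% penicillin/streptomycin at 37 °C and 5% CO2. They were seeded at two starting densities 16−18 h before treatment with increasing concentrations of test compound or oligomycin A (final DMSO ≤0.1%). Viability was read by MTT relative to vehicle (100%), with EC50s fit by nonlinear logistic regression and compared as a ratio.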

[20] = system: HeLa; test: Cytotoxicity against human HeLa cells assessed as reduction in cell viability at 0.03 to 300 nM after 72 hrs in presence of 2-deoyxglucose by MTT assay; assay type: functional, cell-based
[21] = organism: Bos taurus; test: as §2
[22] = system: HeLa; test: Cytotoxicity against human HeLa cells at 2000 cells per well assessed as decrease in cell viability at 100 to 1000 nM after 48 hrs by MTT assay relative to control; assay type: functional
[23] = system: HeLa; test: Cytotoxicity against human HeLa cells at 10000 cells per well assessed as cell viability at 100 to 1000 nM after 48 hrs by MTT assay relative to control; assay type: functional

COC[C@@H](C[C@H]1O[C@@](O)([C@H](O)[C@@H]2C[C@H](OC)[C@@H](O)CC/C=C(C)/C=C/[C@@H](O[C@@H]3O[C@@H](C)[C@H](OC)[C@@H](O)[C@@H]3O)[C@H](C)/C=C(C)/C=C(C)/C=C(\C)C(=O)O2)[C@H](C)[C@@H](O)[C@H]1C)O[C@H]1C[C@](C)(O)[C@@H](O[C@H]2C[C@@H](OC)[C@H](O)[C@@H](C)O2)[C@H](C)O1
inhibition [1]: Active

CCCC(=O)O[C@H]1[C@@H](OC)[C@H](O[C@@H]2C[C@@H]3C[C@H](O)[C@]4(O)C(=O)O[C@@H](C[C@H](O)[C@@H]5C[C@H](C)[C@H](C/C=C\C=C\[C@H](C)C[C@H](C2)O3)O5)[C@H]4O)O[C@@H](C)[C@H]1OC(=O)CCC
EC50 [2]: 2000 nM | EC50 [3]: 1900 nM

CCCC(=O)O[C@H]1[C@@H](OC)[C@H](O[C@@H]2C[C@@H]3C[C@H](OC(C)=O)[C@@]4(O)C[C@H](C[C@H](OC(C)=O)[C@@H]5C[C@H](C)[C@H](C/C=C\C=C\[C@H](C)C[C@H](C2)O3)O5)OC4=O)O[C@@H](C)[C@H]1OC(=O)CCC
EC50 [2]: 2400 nM | EC50 [3]: > 3000 nM

CCCC(=O)O[C@H]1C[C@H]2C[C@@H](O)C[C@@H](C[C@@H](C)/C=C/C=C\C[C@@H]3O[C@@H](C[C@@H]3C)[C@@H](O)C[C@@H]3OC(=O)[C@]1(O)[C@@H]3O)O2
EC50 [2]: > 3000 nM | inhibition [4]: inactive | IC50 [5]: 3400 nM | EC50 [3]: > 3000 nM

COC(=O)/C=C/C[C@H]1C[C@@H](O[C@@H]2O[C@@H](C)[C@H](O)[C@@H](O)[C@H]2OC)C[C@@H](C[C@@H](C)/C=C/C=C\C[C@@H]2O[C@H]([C@@H](O)C[C@H](O)CO)C[C@@H]2C)O1
Activity [6]: inactive

OC[C@H]1OC(O)C[C@@H](O)[C@@H]1O (some centres undefined)
Activity [7]: 50% | Activity [8]: inactive | Activity [9]: inactive | Activity [10]: Active

CC[C@@H]1/C=C/C=C/C[C@H](C)[C@@H](O)[C@](C)(O)C(=O)[C@@H](C)[C@H](O)[C@@H](C)C(=O)[C@H](C)[C@@H](O)[C@H](C)/C=C/C(=O)O[C@H]2[C@@H](C)[C@@H](CC1)O[C@@]1(CC[C@@H](C)[C@@H](C[C@H](C)O)O1)[C@@H]2C
inhibition [4]: Active | inhibition [11]: Active | inhibition [12]: Active

CCCC(=O)O[C@H]1C[C@H]2C[C@@H](O[C@@H]3O[C@@H](C)[C@@H](O)[C@@H](O)[C@H]3OC)C[C@@H](C[C@@H](C)/C=C/C=C\C[C@@H]3O[C@@H](C[C@@H]3C)[C@@H](O)C[C@H]3C[C@@]1(O)C(=O)O3)O2
EC50 [2]: 44 nM | inhibition [13]: Active | inhibition [4]: Active | inhibition [12]: Active | inhibition [14]: Active | EC50 [3]: 16 nM

CCCCCCCC(=O)OC[C@@H]1C[C@H](O)[C@@H]2C[C@H](C)[C@H](C/C=C\C=C\[C@H](C)C[C@@H]3C[C@H](O[C@@H]4O[C@@H](C)[C@H](O)[C@@H](O)[C@H]4OC)C[C@H](C/C=C/C(=O)O1)O3)O2
EC50 [2]: 9.8 nM | EC50 [3]: 2.8 nM

CCCC(=O)OC1C(=O)C(OC)C(O[C@@H]2C[C@@H]3C[C@H](OC(=O)CCC)[C@]4(O)C(=O)O[C@@H](C[C@H](O)[C@@H]5C[C@H](C)[C@H](C/C=C\C=C\[C@H](C)C[C@H](C2)O3)O5)[C@H]4O)OC1C (some centres undefined)
EC50 [2]: 270 nM | EC50 [3]: 50 nM

CCCC(=O)O[C@H]1C[C@H]2C[C@@H](O)C[C@@H](C[C@@H](C)/C=C/C=C\C[C@@H]3O[C@@H](C[C@@H]3C)[C@@H](O)C[C@@H]3OC(=O)[C@]1(O)[C@@H]3OC(=O)CCC)O2
EC50 [2]: 1700 nM | EC50 [3]: 660 nM

CCCC(=O)O[C@H]1[C@@H](OC)[C@H](O[C@@H]2C[C@@H]3C[C@H](OC(=O)CCC)[C@]4(O)C(=O)O[C@@H](C[C@H](O)[C@@H]5C[C@H](C)[C@H](C/C=C\C=C\[C@H](C)C[C@H](C2)O3)O5)[C@H]4O)O[C@@H](C)[C@H]1OC(=O)CCC
EC50 [2]: > 3000 nM | EC50 [3]: > 3000 nM

CO[C@H]1[C@H](O[C@@H]2C[C@@H]3C/C=C/C(=O)O[C@H](CO)C[C@H](O)[C@@H]4C[C@H](C)[C@H](C/C=C\C=C\[C@H](C)C[C@H](C2)O3)O4)O[C@@H](C)[C@H](O)[C@H]1O
EC50 [15]: 11 nM | Activity [16]: Active | Activity [17]: Dose-dependent effect | Activity [18]: 85% | selectivity ratio [19]: 13 to 30 | Activity [20]: Active | inhibition [4]: Active | inhibition [21]: Dose-dependent effect | IC50 [5]: 2.2 nM | Activity [22]: 25% | Activity [23]: 85% | EC50 [3]: 9.9 nM

CCCC(=O)O[C@H]1[C@@H](OC)[C@H](O[C@@H]2C[C@@H]3C[C@H](OC(=O)CCC)[C@@]4(O)C[C@H](C[C@H](O)[C@@H]5C[C@H](C)[C@H](C/C=C\C=C\[C@H](C)C[C@H](C2)O3)O5)OC4=O)O[C@@H](C)[C@H]1OC(=O)CCC
EC50 [2]: 910 nM | EC50 [3]: 2000 nM

CCCCCC(=O)O[C@H]1C[C@H]2C[C@@H](O)C[C@@H](C[C@@H](C)/C=C/C=C\C[C@@H]3O[C@@H](C[C@@H]3C)[C@@H](O)C[C@@H]3OC(=O)[C@]1(O)[C@@H]3OC(=O)CCC)O2
EC50 [2]: 2600 nM | EC50 [3]: 330 nM

CCCC(=O)O[C@H]1[C@@H](OC)[C@H](O[C@@H]2C[C@@H]3C[C@H](OC(=O)CCC)[C@@]4(O)C[C@H](C[C@H](OC(C)=O)[C@@H]5C[C@H](C)[C@H](C/C=C\C=C\[C@H](C)C[C@H](C2)O3)O5)OC4=O)O[C@@H](C)[C@H]1OC(=O)CCC
EC50 [2]: 790 nM | EC50 [3]: > 3000 nM
